# Source: PubChem BioAssay (SRMLSC)
# PostGolgi ctrl = growth of the yeast control strain, post-Golgi counter-screen; efflux-deficient yeast background strain, growth absorbance A615, 16 h; inhibition, % at 10 µM; 98,000 compounds, 5% hits; AID 738
# PostGolgi yeast = growth inhibition of a yeast mutant, post-Golgi transport screen; post-Golgi transport phenotypic cell assay; inhibition, % at 10 µM; 98,000 compounds, 0.9% hits; AID 739;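 note: yeast cells grown in 1536-well plates; yeast grown about 18 h at 30C before absorbance read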
# E coli WT exp = E. coli BW25113 growth inhibition, expanded screen; 98,000 compounds, 0.15% hits; AID 710; OD600 absorbance; growth inhibition, % at 100 µM;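 active = growth inhibition above about 50% at one test dose, limit read from the data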;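 note: growth measured after 20 h incubation at 37 °C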
# HER2 expr 66K = lowers expression of human Her2 kinase. HER2 level % of control, % at 10 µM. 65,000 compounds, 0.69% hits. SKBR-3 HER2 protein level, AlphaScreen, 18-24 h; stronger effect = lower value. P04626;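 active = HER2 level under 5% of the carrier-only control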;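 note: 100% = DMSO carrier and 0% = 500 nM PU-H71 HSP90 inhibitor; lower value means stronger loss of Her2 protein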
# tolC growth inh = growth inhibitors of E. coli BW25113 tolC mutant. 65,000 compounds, 2.2% hits. growth inhibition, % at 10 µM (by protocol). OD615. AID 573;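 active = growth inhibition at or above a cutoff equal to the mean over every tested compound plus 3 SD, cut at about 60% in these data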;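 note: growth measured after 20 h incubation at 37 °C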
#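 signal = optical density read at 615 nm | test system = E. coli ΔtolC::kan strain BW25113 | timing = 20 h compound exposure of bacteria at 37 °C | buffer or medium = LB medium plus 50 µg/mL kanamycin | compound dosing = 10 µM final, single dose | evaluation = % inhibition of E. coli growth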
# Starred values were filed as active, the others as inactive; . = no result shown. Rows were chosen to be rich in hits. Some 6.6% of all compounds tested hit in one or more screens of this group. Cut-off read from the data, not from the text of the source, unless noted: active = inhibition above about 30%; inactive = the rest.
SMILES,PostGolgi ctrl,PostGolgi yeast,E coli WT exp,HER2 expr 66K,tolC growth inh
CCC(CC)C(=O)NCCc1cc2c(C)ccc(C)c2[nH]c1=O,.,.,.,102.2,-2.8
O=S(=O)(N/N=C1/CC(c2ccccc2)Oc2ccccc21)c1ccc(Br)cc1 (configuration not stated),38.4*,-4.9,3.0,.,.
CCC(=O)N1N=C(c2ccc(NS(C)(=O)=O)cc2)CC1c1ccc(C)cc1 (configuration not stated),13.8,-3.9,0.0,.,.
COc1ccc(-n2nnc3c(SCC(=O)N4CCCc5ccccc54)ncnc32)cc1,.,.,.,24.4,-15.4
O=C(CSCc1cccc(Cl)c1)N1CCN(Cc2ccc3c(c2)OCO3)CC1,28.2,47.6*,-1.0,.,.
O=C1NC(=Nc2cccc(Cl)c2)SC1Cc1cccc(Cl)c1Cl (configuration not stated),47.8*,-7.3,-5.0,.,.
CCOC(=O)c1nnc(-c2cccs2)nc1Oc1ccccc1C(=O)OC,9.0,20.3,-10.0,.,.
Cc1ccc2[nH]c3c(NCCN4CCOCC4)ncnc3c2c1,24.0,11.4,12.0,95.4,12.1
COc1ccc2[nH]c(=O)c(CN(C(=O)NC3CCCCC3)C3CCCCC3)cc2c1,12.2,2.2,-10.0,66.2,72.0*
COc1ccccc1-c1nc(S(=O)(=O)c2ccc(Cl)cc2)c(N(C)C)o1,23.9,10.5,8.0,99.7,2.8
COc1ccc(S(=O)(=O)N2Cc3ccccc3CC2C(=O)Nc2nccs2)cc1 (configuration not stated),36.5*,-4.0,-6.0,.,.
Cc1nc2nc(NCc3cccs3)nn2c(C)c1Cl,11.3,2.0,3.0,.,.
CCC(c1nnnn1Cc1ccccc1)N(Cc1ccco1)Cc1cc2cc(OC)ccc2[nH]c1=O (configuration not stated),40.6*,-0.2,-6.0,65.5,22.4
Cc1ccccc1NC(=O)/C(=C/c1ccco1)c1ccccc1,26.4,-3.7,1.0,.,.
COc1ccc(-c2ccnc3nc(Sc4ncc(C(F)(F)F)cc4Cl)nn23)cc1,39.7*,-6.6,-12.0,.,.
O=C(Nc1cccc(Cl)c1)N(CCN1CCOCC1)Cc1ccccc1F,6.6,0.3,22.0,.,.
CCCn1c(=O)[nH]c(=O)c2c1nc(-c1ccc3c(c1)OCCO3)n2CCN1CCOCC1,8.3,0.4,-12.0,99.2,-23.1
COC(=O)c1ccc(CSc2nnnn2Cc2ccccc2)cc1,20.3,3.0,-12.0,91.0,16.4
Cc1ccc(N=Nc2c(N)[nH]n3c(=O)c4c(nc23)CCCC4)cc1,24.7,-0.7,2.0,.,.
O=S1(=O)Nc2c(ccc3cccnc23)-c2ccccc21,72.4*,85.3*,80.0*,-8.0*,100.0*
CS(=O)(=O)N1CCN(c2ccccc2NC(=O)Cc2ccccc2)CC1,10.1,-3.1,3.0,82.2,1.6
O=C(CSc1ccccc1C(=O)NCCCN1CCCC1=O)NCc1ccco1,9.9,-4.5,4.0,86.4,-3.2
COCCn1c(N)c(C(=O)NCc2cccs2)c2nc3ccccc3nc21,32.4*,6.3,0.0,49.0,41.6
Oc1ccc(Br)cc1/C=N/N1CCN(Cc2ccccc2)CC1,21.2,-1.5,1.0,.,.
CCCc1ccc(Oc2cn[nH]c2-c2ccc(O)cc2O)cc1,99.0*,97.2*,8.0,93.6,100.0*
SMILES,PostGolgi ctrl,PostGolgi yeast,E coli WT exp,HER2 expr 66K,tolC growth inh
Cc1cc(C)nc(NC(=O)/C=C/c2ccc(Cl)cc2Cl)c1,56.6*,11.9,-1.0,.,.
CC1CCCC(C)N1c1nnc(NC(=O)c2cc(-c3ccc(Br)cc3)on2)s1 (configuration not stated),30.9*,4.2,-9.0,.,.
CN(C1CCCCC1)S(=O)(=O)c1ccc(NC(=O)CCC(=O)O)cc1,7.2,-1.2,-5.0,82.9,-8.4
C=CCc1cc(OC)ccc1OCC(O)CN1CCN(c2ccc(OC)cc2)CC1 (configuration not stated),44.9*,-5.7,12.0,67.8,26.1
CSc1ncc(Cl)c(C(=O)NCc2ccc3c(c2)OCO3)n1,1.7,-7.3,-6.0,95.6,-1.5
Cc1c(C(=O)O)sc2nc3n(c(=O)c12)CCC(C)CC3 (configuration not stated),.,.,.,114.8,-1.1
Cc1sc2ncn(-n3c(C)ccc3C)c(=O)c2c1C,3.7,-6.9,1.0,101.0,11.2
CCC(=O)N(CCC(c1ccccc1)c1ccco1)Cc1cccs1 (configuration not stated),48.5*,-16.2,3.0,.,.
CCc1nc2sc3c(c2c(=O)n1NC(=O)CCl)CCCC3,-2.4,11.4,1.0,.,.
CCC(C)n1c(SCC(=O)Nc2cc(C)on2)nc2ccccc2c1=O (configuration not stated),2.4,-6.3,7.0,.,.
O=C(CN1C(=O)C2C3C=CC(C3)C2C1=O)NCc1ccccc1 (configuration not stated),5.9,13.1,4.0,.,.
O=C1c2ccccc2C(=O)N1CCn1c(=O)oc2ccccc21,2.7,11.7,-10.0,132.7,11.2
Oc1ccc(Cl)cc1-c1cc(-c2cccc(Br)c2)n[nH]1,54.1*,6.9,-8.0,.,.
Cc1cc(Nc2ccccc2N2CCOCC2)n2ncnc2n1,.,.,.,90.0,.
C=CCOC(=O)C(C#N)c1nc2ccccc2nc1N1CCN(Cc2ccccc2)CC1 (configuration not stated),8.2,-6.4,-8.0,107.0,100.0*
Cn1nnc2cc(C(=O)NC(C)(C)C)ccc21,37.2*,3.7,3.0,115.5,-9.4
COc1cccc(Cn2c(C3CC3)nc3ccc(NC(=O)c4ccco4)cc3c2=O)c1,30.7*,2.9,-11.0,75.6,34.8
Cc1nn(-c2ccccc2)c(Cl)c1C(=O)Nc1nnc(C2CCCC2)s1,4.3,-3.6,-22.0,70.5,100.0*
COCC(=O)n1nc(NCc2ccc(OC)cc2)nc1NCc1ccc(OC)cc1,87.2*,48.7*,0.0,76.2,10.2
CCc1ccc(-c2nc(CN3CCCC(C(=O)NCCc4ccc(OC)c(OC)c4)C3)c(C)o2)cc1 (configuration not stated),3.5,7.0,7.0,-23.0*,28.0
CCN(CC)CCN(Cc1cc2cc3c(cc2[nH]c1=O)OCCO3)C(=O)NC1CCCCC1,15.3,4.0,7.0,93.3,9.2
FC(F)(F)c1cnc(Sc2nc3nccc(-c4ccc(Cl)cc4)n3n2)c(Cl)c1,39.2*,-5.6,-1.0,.,.
Cc1nc(SCCCSc2n[nH]c(C)n2)n[nH]1,.,.,.,57.6,-22.2
Cc1cc2c(c(=O)n1Cc1ccc3c(c1)OCO3)C(c1cccnc1)C(C#N)=C(N)O2 (configuration not stated),3.4,-5.5,-9.0,99.0,-4.0
c1ccc(N(c2ccccc2)c2nc(N3CCCC3)nc(-n3ccnc3)n2)cc1,32.4*,2.0,5.0,79.8,5.8
O=C(Nc1nnc(N2CCCCCC2)s1)c1cc(-c2ccc(Br)cc2)on1,8.7,-6.2,-7.0,80.5,16.7
CN(C)c1ccc(C(C(=O)NC(C)(C)C)N(C(=O)c2csnn2)C2CC2)cc1 (configuration not stated),1.9,6.1,-1.0,100.6,30.6
N#CCc1c(C#N)c(N)nc(N2CCN(c3ccc(F)cc3)CC2)c1C#N,46.6*,17.1,-5.0,.,.
